Measurements published in ChEMBL document CHEMBL4477160, “Methylbenzene-Containing Polyketides from a Streptomyces that Spontaneously Acquired Rifampicin Resistance: Structural Elucidation and Biosynthesis” (J Nat Prod, 2016).
The source made the active and inactive calls.

How the values were obtained:
Staphylococcus aureus = assay: Antimicrobial activity against Staphylococcus aureus assessed as decrease in cell viability at 1.56 to 100 uM after 24 hrs; type: functional, organism-based
Summary of the method: (§1)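 Compounds in DMSO dispensed at a range of concentrations into 384-well plates. Each test strain was grown to OD620 ~0.5, diluted 2000-fold in LB medium and added to the wells. Plates were incubated 24 h at 37 °C. Viability was read as absorbance at 620 nm.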

SK-OV-3 = assay: Cytotoxicity against human SKOV3 cells assessed as decrease in cell viability at 0.01 to 100 uM after 72 hrs by WST-8 assay; type: functional, cell-based
Homo sapiens = species on record: Homo sapiens; assay: Cytotoxicity against human ACC-MESO1 cells assessed as decrease in cell viability at 0.01 to 100 uM after 72 hrs by WST-8 assay; type: functional, cell-based
Micrococcus luteus = assay: Antimicrobial activity against Micrococcus luteus assessed as decrease in cell viability at 1.56 to 100 uM after 24 hrs; type: functional, organism-based; summary of the method: as §1
Jurkat = assay: Cytotoxicity against human Jurkat cells assessed as decrease in cell viability at 0.01 to 100 uM after 72 hrs by WST-8 assay; type: functional, cell-based
Escherichia coli = assay: Antimicrobial activity against Escherichia coli assessed as decrease in cell viability at 1.56 to 100 uM after 24 hrs; type: functional, organism-based; summary of the method: as §1
Bacillus subtilis = assay: Antimicrobial activity against Bacillus subtilis assessed as decrease in cell viability at 1.56 to 100 uM after 24 hrs; type: functional, organism-based; summary of the method: as §1

Measured: Activity

Cc1ccccc1/C=C/CCC(=O)NC1=C(O)CCC1=O
inactive: all assays above

Cc1ccccc1/C=C/C=C/C=C/C=C/C(=O)NC1=C(O)CCC1=O
inactive: all assays above
